The record followed here is ChEMBL document CHEMBL1159001, “Isolation, purification, and cytotoxicity of 5-methoxypodophyllotoxin, a lignan from a root culture of Linum flavum” (1992).

Converted amounts (≈) assume the structure as drawn.

One assay deals with HeLa. Description: Cytotoxicity against human HeLa cells after 4 days by trypan blue assay. The class given is functional. Particulars: 96 h, read-out: ED50 (the source's name). The method, boiled down:
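HeLa cells cultured in Joklik's MEM with 10% fetal calf serum, streptomycin and penicillin G (doubling time ca. 24 h). Exponentially growing cells with >95% trypan-blue viability. Lignans were taken from 0.5 or 5 mM stocks in 96% EtOH, and 24 twofold dilutions were made in medium. 2000 cells/well, 4 days at 37°, 5% CO2. Growth was scored visually by pellet diameter against untreated controls, and ED50 (50% growth inhibition) calculated.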

Assay [1] can be described thus: Cytotoxicity against mouse EAT cells after 4 days by trypan blue assay. The class given is functional. As to conditions: 96 h, read-out: ED50 (the source's name). An outline of the steps: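 Murine Ehrlich ascites tumor cells grown in suspension in RPMI 1640 with 10% fetal calf serum, streptomycin and penicillin G (doubling time 12–14 h). Exponential-phase cells, viability >95% by trypan blue. Lignans came from 0.5 or 5 mM 96% EtOH stocks, in 24 twofold dilutions. 2000 viable cells/well, incubated 4 days at 37°, 5% CO2. Sedimented pellet diameters were compared visually with untreated wells, and ED50 derived as 50% growth inhibition.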

For the compound `COc1cc([C@@H]2c3cc4c(cc3[C@H](O)[C@H]3COC(=O)[C@H]23)OCO4)cc(OC)c1OC` [PODOFILOX], the EC50 amounted to 20.5 µg/mL (≈ 49.5 µM) in the assay with HeLa and 42.8 µg/mL (≈ 103 µM) in assay [1].
In the case of `COc1cc([C@@H]2c3cc4c(cc3[C@@H](O[C@@H]3O[C@@H]5CO[C@@H](C)O[C@H]5[C@H](O)[C@H]3O)[C@H]3COC(=O)[C@H]23)OCO4)cc(OC)c1O` [ETOPOSIDE], the figures for the EC50 (with HeLa; in assay [1]) were 7.9 µg/mL (≈ 13.4 µM) and 1.1 µg/mL (≈ 1.87 µM), respectively.
Taken in the same sequence, the figures for `COc1cc([C@@H]2c3cc4c(cc3[C@H](O[C@@H]3O[C@H](CO)[C@@H](O)[C@H](O)[C@H]3O)[C@H]3COC(=O)[C@H]23)OCO4)cc(OC)c1OC` were 21.8 µg/mL (≈ 37.8 µM) and 30 µg/mL (≈ 52 µM).
Consider `COc1cc([C@@H]2c3cc4c(cc3[C@@H](O[C@@H]3O[C@@H]5CO[C@@H](c6cccs6)O[C@H]5[C@H](O)[C@H]3O)[C@H]3COC(=O)[C@H]23)OCO4)cc(OC)c1O` [TENIPOSIDE], for which the figures for the EC50 (in the assay with HeLa; in assay [1]) were 0.3 µg/mL (≈ 0.457 µM) and 0.06 µg/mL (≈ 0.0914 µM), respectively.
Taken in the same sequence, the figures for `COc1cc([C@@H]2c3cc4c(c(OC)c3[C@H](O)[C@H]3COC(=O)[C@H]23)OCO4)cc(OC)c1OC` were 22 µg/mL (≈ 49.5 µM) and 32 µg/mL (≈ 72 µM).
